Measurements gathered from unrelated publications.
Each line is one published result; the experiments were not run side by side.
Target: RAC-alpha serine/threonine-protein kinase (AKT1, Homo sapiens, UniProt P31749)

Compound | assay | conditions | remaining binding [%]
CNC(=O)[C@@H]1CC[C@@H](n2c(-c3ccc4cnccc4c3)nc3ccc(C(=O)NCc4cccc(C(N)=O)c4)cc32)C1 | binding, competition with immobilised ligand | 1 µM | 100
O=C(NCc1ncc(C(F)(F)F)cc1Cl)c1ccc2c(c1)C1(CCS(=O)(=O)CC1)[C@@H](C1CC1)N2S(=O)(=O)c1ccc(F)cc1 | cell-free assay, competition with immobilised ligand | 1 µM | 94
O=C(NCCCN1CCOCC1)c1ccc(Nc2nccc(-c3cc4ccccc4s3)n2)cc1 | binding, competition with immobilised ligand | 1 µM | 100
C[C@@H](c1ccc(-n2cnc3c(N)ncnc32)cc1)N1CCc2nn(C)c(Cc3ccccc3)c2C1=O | binding, competition with immobilised ligand | 0.1 µM | 100
N#Cc1ccc(Nc2ccc3[nH]c(=O)[nH]c3c2)c(Cl)c1 | cell-free assay, competition with immobilised ligand | 1 µM | 67
O=C(Nc1c[nH]nc1C(=O)NC1CCNCC1)c1cc(F)cc(F)c1 | binding, competition with immobilised ligand | 1 µM | 92
CS(=O)(=O)N1CCCC(NC(=O)[C@H](CCC2CCCCC2)NC(=O)c2ccc(CNC(=O)c3cnc4ccccn34)cc2)C1 (some centres unmarked) | cell-free assay, competition with immobilised ligand | 0.1 µM | 100
C=CC(=O)N1CCC(C(=O)NCC(=O)N2CCN(c3nc(-c4cnc(N)nc4C(F)F)nc(N4CCOCC4)n3)CC2)CC1 | binding, competition with immobilised ligand | 1 µM | 94
CN(c1nccc(-c2cnn3ncccc23)n1)C1CC1 | binding | 1 µM | 100
Cc1nc(Cc2cccc(C(F)(F)F)c2)sc1-c1ccc(C(N)=O)nc1 | cell-free assay, competition with immobilised ligand | 1 µM | 82
C[C@H]1CCN(c2nccc(-c3cnn4ncccc34)n2)C1 | binding | 1 µM | 92
O=C(NCCCN1CCOCC1)c1ccc(Nc2ncc(Cl)c(-c3ccc(Cl)s3)n2)cc1 | binding, competition with immobilised ligand | 1 µM | 100
O=C(NCCCC1CCCCC1)c1ccc(CNC(=O)c2cnn(-c3ccccc3)c2C(F)(F)F)cc1 | cell-free assay, competition with immobilised ligand | 0.1 µM | 100
CN(C)c1ncc(F)c(-c2cnn3ncccc23)n1 | binding | 1 µM | 100
COc1ncc2cc3ccccc3nc2c1C#N | cell-free assay, competition with immobilised ligand | 5 µM | 92
CN(C)c1nccc(-c2cnn3ncccc23)n1 | binding | 1 µM | 100
FC(F)(F)Oc1cccc(-c2cnc3ccc(-c4ccncc4)nn23)c1 | cell-free assay, competition with immobilised ligand | 5 µM | 88
